Measurements as given in paper PMC9939723 (Redox Biology, 2023).
Where “and” joins values, the source holds several entries; their conditions need not be identical. Equal values may be shown once. Read-outs that look alike come from different tables or passages of the source.

How the values were obtained:
[1] = tested on: CRAB; experiment: Checkerboard microdilution assay, antibiotic with gold complexes; type: cell-based, Acinetobacter baumannii; settings: for FIC index / MIC of antibiotic: CRAB; for MIC: Acinetobacter baumannii; for MIC of antibiotic: antibiotic alone
Method in brief: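 Checkerboard in 96-well plates. Inoculum diluted per the CLSI broth microdilution method. Gold complex 0–20 μM crossed with antibiotic 0–240 μM. Growth inhibition read as OD600 on a plate reader.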

[2] = tested on: carbapenem-resistant Pseudomonas aeruginosa (BAA-2108); experiment: MIC by microbroth dilution against CRPA; type: cell-based; settings: 24 h incubation
Method in brief: (§1)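 Broth microdilution per CLSI guidelines in 96-well plates. Incubated 37 °C for 24 h, then read on a microplate reader.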

[3] = tested on: carbapenem-resistant Acinetobacter baumannii (CRAB); experiment: MIC by microbroth dilution against CRAB; type: cell-based; settings: 24 h incubation
Method in brief: as §1

[4] = molecular target: TrxR in CRAB (Acinetobacter baumannii, UniProt A0A0G4QN87); experiment: Cellular TrxR activity assay; type: cell-based; settings: read-out: IC50 inhibition of TrxR activity in CRAB; 2 h treatment of bacteria
Chain of TrxR in CRAB (A0A0G4QN87 1-315): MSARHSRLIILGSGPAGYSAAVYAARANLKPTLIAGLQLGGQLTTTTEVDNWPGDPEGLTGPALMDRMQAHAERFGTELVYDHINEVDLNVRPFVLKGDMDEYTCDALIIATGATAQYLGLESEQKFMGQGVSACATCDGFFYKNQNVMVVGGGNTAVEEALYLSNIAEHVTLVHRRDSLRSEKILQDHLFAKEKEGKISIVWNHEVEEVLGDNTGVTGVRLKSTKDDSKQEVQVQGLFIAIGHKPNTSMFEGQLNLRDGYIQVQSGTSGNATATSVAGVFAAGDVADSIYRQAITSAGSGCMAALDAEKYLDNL
Method in brief: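 Cultures at OD600 0.4–0.6 exposed to 0, 0.5, 1, 2, 5, 10, 20 μM for 2 h. Pellets washed three times in PBS and normalised to OD600 0.7 ± 0.02. TrxR assayed with a kit: NADPH-driven DTNB reduction, 2-vinylpyridine added to block GSH, activity from the rate of TNB increase at 412 nm on a plate reader.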

[5] = tested on: carbapenem-resistant Klebsiella pneumonia (BAA-1705); experiment: MIC by microbroth dilution against CRKP; type: cell-based; settings: 24 h incubation
Method in brief: as §1

[6] = tested on: CRAB-induced peritonitis; experiment: Murine peritonitis infection model; type: in vivo, BALB/c mice
Method in brief: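 Male (n = 8/group) and female (n = 12/group) BALB/c mice, 18–22 g, infected i.p. with 200 μL CRAB (1 × 10^9 cfu/mL). Single i.p. dose of 5 mg/kg given 1 h post-infection; PBS as control. Survival followed for 72 h. Experiment repeated three times.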

[7] = tested on: TrxB expression in CRAB; experiment: TrxB expression by qPCR; type: cell-based, Acinetobacter baumannii; settings: 2 h
Method in brief: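 Bacteria at initial OD600 0.4–0.5 exposed to compound and shaken 2 h at 37 °C. Total RNA extracted with a kit (lysis buffer, chloroform). TrxB mRNA measured by qPCR with 16S as internal control, 2^−ΔΔCt method, in triplicate.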

[8] = molecular target: T1, purified rat liver TrxR (Rattus norvegicus, UniProt O89049); settings: read-out: IC50 purified TrxR activity; previous report ref 38; cited from earlier work
T1 sequence (O89049 1-499): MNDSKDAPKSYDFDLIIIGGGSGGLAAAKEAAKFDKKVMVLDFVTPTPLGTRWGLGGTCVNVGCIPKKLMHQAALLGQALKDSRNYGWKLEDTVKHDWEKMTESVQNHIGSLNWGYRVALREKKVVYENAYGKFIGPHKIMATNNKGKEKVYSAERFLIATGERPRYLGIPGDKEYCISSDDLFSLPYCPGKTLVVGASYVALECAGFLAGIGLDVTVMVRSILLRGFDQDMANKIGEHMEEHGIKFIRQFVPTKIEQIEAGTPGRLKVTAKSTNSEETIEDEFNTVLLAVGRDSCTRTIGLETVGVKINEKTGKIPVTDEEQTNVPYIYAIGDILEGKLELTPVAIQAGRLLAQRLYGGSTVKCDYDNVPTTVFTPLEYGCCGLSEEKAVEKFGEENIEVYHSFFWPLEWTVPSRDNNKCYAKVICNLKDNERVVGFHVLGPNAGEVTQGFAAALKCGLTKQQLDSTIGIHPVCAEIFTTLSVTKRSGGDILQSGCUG

[9] = tested on: carbapenem-resistant Escherichia coli (BAA-2140); experiment: MIC by microbroth dilution against CREco; type: cell-based; settings: 24 h incubation
Method in brief: as §1

[10] = tested on: vancomycin-intermediate Staphylococcus aureus (ATCC 700699); experiment: MIC by microbroth dilution against VISA; type: cell-based; settings: 24 h incubation
Method in brief: as §1

Row | SMILES | FIC index ([1]; gold complex in combination with cefotaxime) | FIC index ([1]; gold complex in combination with imipenem) | MIC CRPA [2] | MIC CRAB [3] | IC50 [4] | MIC CRKP [5] | mice surviving to 34 h ([6]; female BALB/c, n = 12, i.p. 5 mg/kg 1 h after infection) | mice surviving to 24 h ([6]; male BALB/c, n = 8, single i.p. 5 mg/kg 1 h after infection) | expression of TrxB (mRNA) [7] | IC50 [8] | MIC CREco [9] | MIC VISA [10] | MIC ([1]; read-out: MIC of cefotaxime in the presence of H7) | MIC ([1]; read-out: MIC of cefotaxime in the presence of H8) | MIC of antibiotic [1]
1 | CC(=O)OC[C@H]1O[C@@H]([S-])[C@H](OC(C)=O)[C@@H](OC(C)=O)[C@@H]1OC(C)=O.CCP(CC)CC.[Au+] [Auranofin] | 0.625 | 0.75 | 40 μM and 27.12 μg/mL | 20 μM and 13.56 μg/mL | 6.31 µM | 40 μM and 27.12 μg/mL | seven of the twelve mice | four of the eight mice | no effect | 0.0826 µM | 40 μM and 27.12 μg/mL | 0.34 μg/mL and 0.5 μM |  |  | 
2 | CO/N=C(\C(=O)N[C@@H]1C(=O)N2C(C(=O)O)=C(COC(C)=O)CS[C@H]12)c1csc(N)n1 [Cefotaxime] |  |  |  |  |  |  |  |  |  |  |  |  | 30 µM | 30 µM | 240 µM
3 | C[C@@H](O)[C@H]1C(=O)N2C(C(=O)O)=C(SCCN=CN)C[C@H]12 [Imipenem] |  |  |  |  |  |  |  |  |  |  |  |  |  |  | 240 µM
